Data on twelve compounds can be found in ChEMBL document CHEMBL1138240, “Identifying merozoite surface protein 4 and merozoite surface protein 7 Plasmodium falciparum protein family members specifically binding to human erythrocytes suggests a new malarial parasite-redundant survival mechanism” (J Med Chem, 2007).

Test [1] is described as follows: Binding affinity to 52 kDa erythrocyte membrane protein in human erythrocytes. The test is classed as cell-based. The procedure, abridged:
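Saturation binding used RBC at 1.5 × 10^7 cell/µL with 125I-peptide at 0–1800 nM, with or without 200-fold excess unlabeled peptide, for 90 min. Free label was sampled from the supernatant. Cells were washed twice with HBS and bound counts were measured by gamma counting, in triplicate. Affinity constant and sites per cell came from saturation curves; Hill coefficient came from a Hill plot.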

Test [2] deals with Erythrocyte. The experiment in a line: Binding affinity to 52 kDa erythrocyte membrane protein in neuraminidase treated human erythrocytes at 1 mg/mL after 1 hr relative to control. The test is classed as cell-based.
Test [3] relates to Erythrocyte. The experiment in a line: Binding affinity to 52 kDa erythrocyte membrane protein in trypsin treated human erythrocytes at 1 mg/mL after 1 hr relative to control. Format: cell-based. Put shortly:
(§1)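 Human RBC (1.5 × 10^7 cell/µL in HBS pH 7.2, 1 mL) were treated for 1 h at 37 °C with shaking. […] used neuraminidase at 150 µU/mL. […] used trypsin and chymotrypsin at 1 mg/mL final. Cells were spun and washed thrice with HBS, then tested in the 125I-peptide binding assay. Specific binding is given as % of untreated-RBC control.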

Test [4] has as its system Erythrocyte. The experiment in a line: Binding affinity to 52 kDa erythrocyte membrane protein in chymotrypsin treated human erythrocytes at 1 mg/mL after 1 hr relative to control. The test is classed as cell-based. Put shortly: as §1
In test [5] the test system is Plasmodium falciparum. The experiment in a line: Inhibition of Plasmodium falciparum FCB2 merozoite invasion of human erythrocytes at 200 uM. The test is classed as functional. Put shortly: (§2)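 Sorbitol-synchronized P. falciparum FCB-2 was grown to late schizonts and set at 0.5% parasitemia and 5% hematocrit in RPMI 1640 with 10% O+ plasma. Peptides were added at 100 or 200 µM, in triplicate. Plates were incubated 18 h at 37 °C under 5% O2/5% CO2/90% N2. RBC were stained with hydroethidine 15 µg/mL for 30 min, washed, and read by flow cytometry (FL2). Values are mean ± SD of three experiments.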

The subject of test [6] is Plasmodium falciparum. The experiment in a line: Inhibition of Plasmodium falciparum FCB2 merozoite invasion of human erythrocytes at 100 uM. The test is classed as functional. Set-up: scale not given: the % may be the effect or the level left. Put shortly: as §2
Test [7] relates to Erythrocyte. Nature of the test: Displacement of [125I]MSP-4 20494 peptide from 52 kDa erythrocyte membrane protein in human erythrocytes at 30 uM. Format: cell-based. The procedure, abridged:
(§3)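 Competition used 125I-labeled MSP-4 peptide 20494 at 300 nM with 1 × 10^7 human RBC. Unlabeled competitor peptides were present at 3–30 µM. Incubation was 90 min at room temperature. Cells were washed three times with HBS and cell-bound radioactivity was counted on a gamma counter.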
On the technique in general: In a radioligand displacement assay an active substance lowers the binding of a labelled ligand.

In test [8] the test system is Plasmodium falciparum. The experiment in a line: Inhibition of Plasmodium falciparum FCB2 merozoite invasion of human erythrocytes at […]. Format: functional.
Test [9] deals with Plasmodium falciparum. Nature of the test: Inhibition of Plasmodium falciparum FCB2 merozoite invasion of human erythrocytes at 0.5 mg/mL. Format: functional. Put shortly: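 Sorbitol-synchronized FCB-2 cultures grown to late schizont stage at 0.5% parasitemia and 5% hematocrit in RPMI 1640 with 10% O-positive plasma. Agent added in triplicate, then incubated 18 h at 37 °C under 5% O2/5% CO2/90% N2. Erythrocytes stained with 15 µg/mL hydroethidine for 30 min at 37 °C. Invasion read by flow cytometry (FL2).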

Test [10] relates to Erythrocyte. Nature of the test: Displacement of [125I]MSP-4 20494 peptide from 52 kDa erythrocyte membrane protein in human erythrocytes. The test is classed as cell-based. Put shortly:
as §3

Active and inactive are the calls of the source. No cut-off for these calls is given here. Peptide text beside a SMILES is read from it.

Usually Kd stands for the equilibrium constant for the complex coming apart. Broadly, the inhibition is how much of the control response was suppressed. H-NLGLFGKNVLSKVKAQSETDY-OH yielded a Kd in test [1] of 600 nM. Further, the Activity in the test on Erythrocyte [2] was 105%; in the test with Erythrocyte [3], 0%; in the test with Erythrocyte [4], 160%; in the test on Plasmodium falciparum [6], 9%. The same compound had an inhibition at 200 µM with Plasmodium falciparum [5] of 59%.
In turn, `CC(C)C[C@H](NC(=O)[C@H](CCCCN)NC(=O)[C@H](Cc1ccc(O)cc1)NC(=O)CNC(=O)[C@H](CCC(=O)O)NC(=O)[C@H](CCCCN)NC(=O)[C@H](CS)NC(=O)[C@H](CCCCN)NC(=O)[C@H](CS)NC(=O)[C@H](CCCCN)NC(=O)[C@@H](NC(=O)[C@H](CCCNC(=N)N)NC(=O)[C@H](CCCNC(=N)N)NC(=O)[C@H](CC(N)=O)NC(=O)CNC(=O)[C@@H](NC(=O)[C@H](Cc1ccc(O)cc1)NC(=O)[C@@H](N)CCC(=O)O)C(C)C)C(C)C)C(=O)N[C@@H](CCC(=O)O)C(=O)NCC(=O)O` (H-EYVGNRRVKCKCKEGYKLEG-OH) had a Kd in test [1] of 470 nM. Moreover, the Activity in the test on Erythrocyte [2] amounted to 73%; in the test on Erythrocyte [3] it was 57%; in the test with Erythrocyte [4], 133%; in the test with Plasmodium falciparum [6], 16%; with Erythrocyte [7], 50%. For the same compound, testing at 200 µM in the test with Plasmodium falciparum [5] gave an inhibition of 20%.
The compound H-KNVHVLINGNSIIDEIEKNEY-OH showed an inhibition at 200 µM in the test on Plasmodium falciparum [5] of 29%. This compound also came in with an Activity in the test on Plasmodium falciparum [6] of 10%.
In the test on Plasmodium falciparum [8], `O=C(O)CN(CCOCCOCCN(CC(=O)O)CC(=O)O)CC(=O)O` [EGTAZIC ACID] yielded an inhibition of 83%.
Regarding H-KDKEYHEQFKNYIYGVYSYA-OH, the Activity in the test with Erythrocyte [2] was 73%; in the test on Erythrocyte [3], 0%; in the test on Erythrocyte [4] it was 34%; in the test on Plasmodium falciparum [6], 7%. In the test with Plasmodium falciparum [5], the inhibition at 200 µM is 24%.
Consider `CC(C)C[C@H](NC(=O)[C@H](CCCCN)NC(=O)[C@H](CC(=O)O)NC(=O)[C@H](CC(=O)O)NC(=O)CNC(=O)[C@H](CS)NC(=O)CN)C(=O)N[C@@H](CS)C(=O)N[C@@H](CCC(=O)O)C(=O)N[C@@H](Cc1ccc(O)cc1)C(=O)N[C@H](C(=O)NCC(=O)N[C@@H](CC(N)=O)C(=O)N[C@@H](CCCNC(=N)N)C(=O)N[C@@H](CCCNC(=N)N)C(=O)N[C@H](C(=O)N[C@@H](CCCCN)C(=O)N[C@@H](CS)C(=O)N[C@@H](CCCCN)C(=O)N[C@@H](CS)C(=O)N[C@@H](CCCCN)C(=O)O)C(C)C)C(C)C` (H-GCGDDKLCEYVGNRRVKCKCK-OH), for which at 200 µM the inhibition in the test on Plasmodium falciparum [5] was 18%. This compound also gave an Activity in the test with Plasmodium falciparum [6] of 3%.
H-KQNSHLSEKKIKPEEEYKKF-OH: the Activity in the test on Erythrocyte [2] was determined as 57%; in the test on Erythrocyte [3] it was 88%; in the test with Erythrocyte [4], 73%; in the test on Plasmodium falciparum [6], 22%. This compound gave an inhibition at 200 µM in the test with Plasmodium falciparum [5] of 83%.
For H-KPEEEYKKFLEYSFNLLNTM-OH, the dissociation constant Kd in test [1] stood at 450 nM. Moreover, the Activity was found to be 100% in the test on Erythrocyte [2], 10% with Erythrocyte [3], 0% with Erythrocyte [4] and 9% in the test with Plasmodium falciparum [6]. In the test on Plasmodium falciparum [5], this compound returned an inhibition at 200 µM of 49%.
Compound H-MRILGEEKPNVDGVSTSNTPY-OH displayed an inhibition at 200 µM with Plasmodium falciparum [5] of 11%. In the test on Plasmodium falciparum [6], this compound showed an Activity of 9%.
For the compound `CCN(CC)CCCC(C)Nc1ccnc2cc(Cl)ccc12` (centres undefined) [CHLOROQUINE], the inhibition at 500 µg/mL with Plasmodium falciparum [9] is 100%.
In [1], H-IKNKKLEKLKNIVSGDFVGNY-OH had a dissociation constant Kd of 550 nM. Further, the Activity with Erythrocyte [2] was found to be 105%; in the test on Erythrocyte [3], 174%; with Erythrocyte [4], 223%; in the test on Plasmodium falciparum [6] it was 22%. In the test on Plasmodium falciparum [5], this compound yielded an inhibition at 200 µM of 68%.
In the case of H-MWIVKFLIVVHFFIICTINFY-OH, the outcome with Erythrocyte [10] was inactive.
